In ChEMBL document CHEMBL4765366, “Targeting fungal virulence factor by small molecules: Structure-based discovery of novel secreted aspartic protease 2 (SAP2) inhibitors” (Eur J Med Chem, 2020):
Calls of active or inactive are those of the source. No cut-off for these calls is given here.

How the values were obtained:
Candida albicans [1] = assay: Downregulation of SAP2 in azole resistant Candida albicans 0304103 at 64 ug/ml by qRT-PCR analysis; assay type: functional; conditions: dose 64.0 µg/ml
Candida albicans [2] = assay: Antibiofilm activity against azole resistant Candida albicans 0304103 assessed as inhibition of biofilm formation at 64 ug/ml incubated for 24 hrs by XTT-dye based assay relative to control; assay type: functional
In short: (§1)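 Cell suspensions (1.0 × 10^5 CFU/mL) were adhered for 90 min at 37°C, then rinsed three times with PBS. Compounds were added at a range of concentrations from 2 mg/mL DMSO stocks, with fluconazole as the positive control. Plates were cultured 24 h at 37°C, and biofilm was measured semi-quantitatively by XTT reduction.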

Candida albicans [3] = assay: Inhibition of recombinant Candida albicans SAP2 at 100 uM using Dabcyl-Arg-Lys-Pro-Ala-Leu-Phe-Phe-Arg-Leu-Glu (EDANS)-Arg-OH as substrate incubated for 30 mins followed by substrate addition and measured after 30 mins by spectrophotometry relative to control; conditions: time 60.0 min
In short: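 FRET assay with purified expressed C. albicans SAP2 in 50 mM sodium citrate, 50 mM NaCl, pH 4.5. Compound (diluted in DMSO) was preincubated with enzyme 30 min before adding the Dabcyl/EDANS peptide substrate (18.75 μM solution in DMSO). Reaction ran 30 min at 30 °C, then fluorescence was read at ex 340, em 485 nm. Pepstatin A was the positive control.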

Candida tropicalis [4] = assay: Antibiofilm activity against azole resistant Candida tropicalis 10186 assessed as inhibition of biofilm formation at 64 ug/ml incubated for 24 hrs by XTT-dye based assay relative to control; assay type: functional; in short: as §1
Candida tropicalis [5] = assay: Antibiofilm activity against azole resistant Candida tropicalis 10186 assessed as inhibition of biofilm formation incubated for 24 hrs by XTT-dye based assay; assay type: functional, organism-based; conditions: dose 4-64 µg/ml; in short: as §1
Candida albicans [6] = assay: Antibiofilm activity against azole resistant Candida albicans 0304103 assessed as inhibition of biofilm formation incubated for 24 hrs by XTT-dye based assay; assay type: functional, organism-based; conditions: dose 4-64 µg/ml; in short: as §1
Candida albicans [7] = assay: Antifungal activity against azole resistant Candida albicans 0304103 infected in ICR mouse assessed as reduction in fungal burden in kidney at 10 mg/kg, ip administered for 4 days; assay type: functional, organism-based; conditions: time 4.0 day
In short: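 Female ICR mice (20–25 g) were immunosuppressed with cyclophosphamide, 100 mg/kg ip in saline. After 24 h they were infected iv with 0.2 mL of 1×10^5 CFU/mL cells. Starting 24 h after infection, mice (4 per group) received the drug ip once daily for four days; controls received saline or fluconazole 10 mg/kg. Kidneys were homogenized and plated on YPD at 30°C for log10 CFU.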

Candida albicans [8] = assay: Upregulation of TEC1 in azole resistant Candida albicans 0304103 at 64 ug/ml by qRT-PCR analysis; assay type: functional; conditions: dose 64.0 µg/ml
Candida albicans [9] = assay: Antibiofilm activity against azole resistant Candida albicans 0304103 assessed as inhibition of biofilm formation at 32 ug/ml in presence of fluconazole incubated for 24 hrs by XTT-dye based assay relative to control; assay type: functional
Candida albicans [10] = assay: Downregulation of ALS3 in azole resistant Candida albicans 0304103 at 64 ug/ml by qRT-PCR analysis; assay type: functional; conditions: dose 64.0 µg/ml
Candida albicans [11] = assay: Antibiofilm activity against azole resistant Candida albicans 0304103 assessed as inhibition of biofilm formation at 0.5 ug/ml in presence of fluconazole incubated for 24 hrs by XTT-dye based assay; assay type: functional, organism-based; conditions: dose 0.5 µg/ml
Candida albicans [12] = assay: Inhibition of hyphal formation in azole resistant Candida albicans 0304103 at 128 ug/ml incubated for 3 hrs by microscopic imaging analysis; assay type: functional
In short: (§2)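 Yeast cells (1.0 × 10^5 CFU/mL) were exposed to a range of compound concentrations, with fluconazole as the positive drug. Plates were incubated at 37°C for 3 h (C. albicans 0304103 and SC5314) or 7 h (C. tropicalis 10186). Hyphal growth was then observed and photographed by microscopy.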

[13] = Inhibition of recombinant Candida albicans SAP2 using Dabcyl-Arg-Lys-Pro-Ala-Leu-Phe-Phe-Arg-Leu-Glu (EDANS)-Arg-OH as substrate incubated for 30 mins followed by substrate addition and measured after 30 mins by spectrophotometry
Candida albicans [14] = assay: Inhibition of hyphal formation in azole sensitive Candida albicans SC5314 at 128 ug/ml incubated for 3 hrs by microscopic imaging analysis; assay type: functional; in short: as §2
Candida albicans [15] = assay: Downregulation of EFG1 in azole resistant Candida albicans 0304103 at 64 ug/ml by qRT-PCR analysis; assay type: functional; conditions: dose 64.0 µg/ml
Candida albicans [16] = assay: Downregulation of ECE2 in azole resistant Candida albicans 0304103 at 64 ug/ml by qRT-PCR analysis; assay type: functional; conditions: dose 64.0 µg/ml
Candida albicans [17] = assay: Inhibition of hyphal formation in azole resistant Candida albicans 0304103 at 4 to 32 ug/ml incubated for 3 hrs by microscopic imaging analysis; assay type: functional, organism-based; conditions: dose 4-32 µg/ml; in short: as §2
Candida tropicalis [18] = assay: Inhibition of hyphal formation in azole resistant Candida tropicalis 10186 at 64 ug/ml incubated for 7 hrs by microscopic imaging analysis; assay type: functional; in short: as §2
Candida albicans [19] = assay: Upregulation of CPH1 in azole resistant Candida albicans 0304103 at 64 ug/ml by qRT-PCR analysis; assay type: functional; conditions: dose 64.0 µg/ml
Candida albicans [20] = assay: Inhibition of hyphal formation in azole sensitive Candida albicans SC5314 at 4 to 32 ug/ml incubated for 3 hrs by microscopic imaging analysis; assay type: functional, organism-based; conditions: dose 4-32 µg/ml; in short: as §2
Candida tropicalis [21] = assay: Inhibition of hyphal formation in azole resistant Candida tropicalis 10186 at 4 to 16 ug/ml incubated for 7 hrs by microscopic imaging analysis; assay type: functional, organism-based; conditions: dose 4-16 µg/ml; in short: as §2

Cc1ccc(-c2ccc3c(c2)N(Cc2ccc(Cl)cc2)C(=O)/C3=C/c2ccc(OCC(=O)O)cc2OCC(=O)O)cc1
Activity (Candida albicans [1]): Active
inhibition at 64 µg/mL (Candida albicans [2]): > 50%
inhibition (Candida albicans [3]): 100%
inhibition at 64 µg/mL (Candida tropicalis [4]): > 50%
inhibition (Candida tropicalis [5]): Dose-dependent effect
inhibition (Candida albicans [6]): Dose-dependent effect

OC(Cn1cncn1)(Cn1cncn1)c1ccc(F)cc1F
Activity (Candida albicans [7]): Active

Cc1ccc(CN2C(=O)/C(=C/c3ccc(OCC(=O)O)cc3OCC(=O)O)c3ccc(-c4ccc(C)cc4)cc32)cc1
Activity (Candida albicans [1]): Active
Activity (Candida albicans [8]): Active
inhibition at 32 µg/mL (Candida albicans [9]): 90%
Activity (Candida albicans [10]): Active
inhibition (Candida albicans [11]): Active
inhibition at 128 µg/mL (Candida albicans [12]): 100%
IC50 [13]: 0.92 µM
inhibition at 128 µg/mL (Candida albicans [14]): 100%
Activity (Candida albicans [15]): Active
inhibition (Candida albicans [3]): 100%
Activity (Candida albicans [16]): Active
inhibition (Candida albicans [17]): inactive
inhibition at 64 µg/mL (Candida tropicalis [18]): 100%
Activity (Candida albicans [19]): Active
inhibition (Candida albicans [20]): inactive
inhibition at 64 µg/mL (Candida tropicalis [4]): > 50%
inhibition (Candida tropicalis [21]): Active
inhibition (Candida tropicalis [5]): Dose-dependent effect
inhibition (Candida albicans [6]): Dose-dependent effect
Activity (Candida albicans [7]): Active

CC(=O)c1ccc(CN2C(=O)/C(=C/c3ccc(OCC(=O)O)cc3OCC(=O)O)c3ccc(-c4ccc(C)cc4)cc32)cc1
Activity (Candida albicans [1]): Active
inhibition (Candida albicans [3]): 90%

Cc1ccc(-c2ccc3c(c2)N(Cc2ccc(C(F)(F)F)cc2)C(=O)/C3=C/c2ccc(OCC(=O)O)cc2OCC(=O)O)cc1
Activity (Candida albicans [1]): Active
inhibition (Candida albicans [3]): 100%
inhibition at 64 µg/mL (Candida tropicalis [4]): > 50%
inhibition (Candida tropicalis [5]): Dose-dependent effect
inhibition (Candida albicans [6]): Dose-dependent effect

O=C(O)COc1ccc(/C=C2\C(=O)N(c3ccccc3)N=C2c2ccccc2)cc1OCC(=O)O
IC50 [13]: 18.5 µM
inhibition (Candida albicans [3]): 86%

O=C(O)COc1ccccc1/C=C1\C(=O)N(c2ccccc2)N=C1c1ccccc1
IC50 [13]: 62.1 µM
inhibition (Candida albicans [3]): 68%

Cc1ccc(CN2C(=O)C(=Cc3ccc(OCC(=O)O)cc3OCC(=O)O)C(=O)N2Cc2ccc(C)cc2)cc1
IC50 [13]: 17.4 µM
inhibition (Candida albicans [3]): 94%

Cc1ccc(-c2ccc3c(c2)N(Cc2ccc(S(C)(=O)=O)cc2)C(=O)/C3=C/c2ccc(OCC(=O)O)cc2OCC(=O)O)cc1
inhibition (Candida albicans [3]): 100%
inhibition (Candida tropicalis [5]): Dose-dependent effect
inhibition (Candida albicans [6]): Dose-dependent effect

Cc1ccc(N2N=C(c3ccccc3)/C(=C/c3ccccc3OCC(=O)O)C2=O)cc1
IC50 [13]: 72.3 µM
inhibition (Candida albicans [3]): 63%

O=C(O)COc1ccc(/C=C2\C(=O)N(c3ccccc3)N=C2c2ccccc2)c(OCC(=O)O)c1
IC50 [13]: 10.1 µM
inhibition (Candida albicans [3]): 99%

COc1ccc(N2N=C(c3ccccc3)/C(=C/c3ccccc3OCC(=O)O)C2=O)cc1
IC50 [13]: 70.7 µM
inhibition (Candida albicans [3]): 64%

O=C(O)COc1ccc(/C=C2\C(=O)N(c3ccc(Cl)cc3)N=C2c2ccccc2)c(OCC(=O)O)c1
IC50 [13]: 10.8 µM
inhibition (Candida albicans [3]): 99%

Cc1ccc(-c2ccc3c(c2)N(Cc2ccc(C#N)cc2)C(=O)/C3=C/c2ccc(OCC(=O)O)cc2OCC(=O)O)cc1
Activity (Candida albicans [1]): Active
inhibition at 64 µg/mL (Candida albicans [2]): > 50%
inhibition (Candida albicans [3]): 100%
inhibition (Candida tropicalis [5]): Dose-dependent effect
inhibition (Candida albicans [6]): Dose-dependent effect
